# Assay results: publication PMC5573263 (Journal of medicinal chemistry, 2016)
# Experiments:
# [1] = Mouse liver microsome assay; format: in vitro ADME; details: for metabolism of the C-4 carboxanilide aromatic ring: microsomal metabolism studies, in words; for CLint scaled at 0.08 uM: female, CD-1, mouse, liver microsomes, pH 7.4
# In short: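 Pooled female CD-1 mouse liver microsomes in 0.1 M potassium phosphate (pH 7.4) with EDTA. Test compound (0.08 uM final) incubated with NADPH-regenerating system at 37 °C, shaken, in triplicate. At 0, 0.5, 1, 2 and 4 h, quenched with cold methanol containing 2 μM caffeine internal standard; UPLC-MS. Half-life from the decay slope; CLint scaled with 0.5 mg/mL protein, 45 mg microsome/g liver and 52 g liver/kg.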
# [2] = Dose related exposure in the rat; format: in vivo; details: data not shown
# [3] = Ames' assay; format: cell-based
SMILES,CLint scaled at 0.08 uM [1] [mL/min/kg],also measured
COc1ccc(NC(=O)[C@H]2c3ccccc3C(=O)N(CC(C)C)[C@@H]2c2cccs2)cc1Cl (racemic) [10b],,metabolism of the C-4 carboxanilide aromatic ring [1]: readily demethylated
CC(C)CN1C(=O)c2ccccc2[C@H](C(=O)Nc2cccc(C#N)c2)[C@H]1c1cccs1 (racemic) [10d],195,metabolism of the C-4 carboxanilide aromatic ring [1]: hydroxylated
CC(C)CN1C(=O)c2ccccc2[C@H](C(=O)Nc2ccc(F)c(C#N)c2)[C@H]1c1ccc(C#N)s1 (racemic) [11l],44.7,
N#Cc1cc(N)ccc1F [3-cyano-4-fluoroaniline],,Ames' assay result [3]: negative

# Further lines, with some results ahead:
CLint scaled at 0.08 uM [1] [mL/min/kg],SMILES,also measured
162,CC(C)CN1C(=O)c2ccccc2[C@H](C(=O)Nc2ccc(F)c(C#N)c2)[C@H]1c1cn[nH]c1 (racemic) [11t],
< 13.5,"N#Cc1cc(NC(=O)[C@H]2c3ccccc3C(=O)N(CC(F)(F)F)[C@@H]2c2cn[nH]c2)ccc1F (relative stereo) [13h, (3S*,4S*)-N-(3-Cyano-4-fluorophenyl)-1-oxo-3-(1H-pyrazol-4-yl)-2-(2,2,2-trifluoroethyl)-1,2,3,4-tetrahydroisoquinoline-4-carboxamide]",
33.1,"N#Cc1cc(NC(=O)[C@H]2c3ccccc3C(=O)N(CC(F)(F)F)[C@@H]2c2cccnc2)ccc1F (relative stereo) [13i, (3S*,4S*)-N-(3-Cyano-4-fluorophenyl)-1-oxo-3-(pyridin-3-yl)-2-(2,2,2-trifluoroethyl)-1,2,3,4-tetrahydroisoquinoline-4-carboxamide]",dose related exposure [2]: excellent dose related exposure
